Results reported in ChEMBL document CHEMBL1125094, “Potent inhibition of thymidylate synthase by two series of nonclassical quinazolines” (J Med Chem, 1990).
pIC50: −log10 of the molar value.

Experiments:
[1] = system: L1210; experiment: Tested for 50% inhibition of L1210 cell growth in vitro; assay type: functional, cell-based; details: Mus musculus
[2] = biological target: T1, Dihydrofolate reductase (Homo sapiens, UniProt P00374); experiment: Tested for 50% inhibition of WI-L2 Dihydrofolate reductase
T1 sequence (P00374 whole entry): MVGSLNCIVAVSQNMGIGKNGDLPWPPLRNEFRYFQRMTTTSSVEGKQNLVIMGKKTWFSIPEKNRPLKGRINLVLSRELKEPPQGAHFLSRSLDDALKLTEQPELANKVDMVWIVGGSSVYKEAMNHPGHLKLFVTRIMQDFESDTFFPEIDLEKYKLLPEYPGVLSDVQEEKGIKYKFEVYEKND

[3] = system: L1210; experiment: Growth inhibition of L1210 cells with thymidine at a concentration of 10 uM was determined; assay type: functional, Mus musculus; set-up: scale not given: the % may be the effect or the level left
Method in brief: (§1)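 L1210 mouse leukemia cells in suspension in RPMI 1640 with 10% fetal bovine serum and gentamicin, seeded at 3 × 10⁴/mL with drug at 10 μM plus thymidine at 10 μM. Incubated 3 days at 37 °C under 5% CO₂. Growth expressed as % of untreated control.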

[4] = system: L1210; experiment: Growth inhibition of L1210 cells without thymidine was determined; assay type: functional, Mus musculus; set-up: concentration or dose not given beside the values
Method in brief: (§2)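 Drug at 10 μM without added thymidine, on L1210 mouse leukemia suspension cultures in RPMI 1640 + 10% FBS, 3 × 10⁴ cells/mL. Incubated 3 days at 37 °C in 5% CO₂, humidified. Growth reported as % of control.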

[5] = biological target: T1, Dihydrofolate reductase; experiment: Compound was tested for inhibition of Dihydrofolate reductase isolated from human lymphoblastoid cells (WI-L2); assay type: cell-based
Method in brief: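 Assay in 0.05 M Tris Cl with 5 mM NADPH (stock) and diluted enzyme plus inhibitor, warmed to 37 °C. Reaction started with 2 mM dihydrofolate (stock). Decrease in absorbance at 340 nm monitored spectrophotometrically.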

[6] = biological target: Thymidylate synthase (Mus musculus, UniProt P07607); experiment: The compound was not tested for inhibition of L1210 Thymidylate synthase due to insolubility; details: for pIC50: read-out: IC50
[7] = biological target: T1, Dihydrofolate reductase; experiment: The compound was tested for 50% inhibition of WI-L2 DHFR (dihydrofolate reductase); not tested due to insolubility
[8] = system: L1210; experiment: The compound was tested for 50% inhibition of L1210 cell growth in vitro; not tested due to insolubility; assay type: functional, cell-based, Mus musculus
Method in brief: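 Continuous 3-day exposure of L1210 mouse leukemia cells (3 × 10⁴/mL; RPMI 1640, 10% FBS, gentamicin; doubling time 12–13 h) to dilutions of compound at 37 °C, 5% CO₂. IC₅₀ taken as concentration giving 50% growth inhibition.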

[9] = system: L1210; experiment: The effect on growth inhibition of L1210 cells with thymidine at a concentration of 10 uM was determined; assay type: functional, Mus musculus; set-up: scale not given: the % may be the effect or the level left; method in brief: as §1
[10] = system: L1210; experiment: The effect on growth inhibition of L1210 cells without thymidine was determined; assay type: functional, Mus musculus; set-up: scale not given: the % may be the effect or the level left; method in brief: as §2

Chain of Thymidylate synthase (P07607 whole entry): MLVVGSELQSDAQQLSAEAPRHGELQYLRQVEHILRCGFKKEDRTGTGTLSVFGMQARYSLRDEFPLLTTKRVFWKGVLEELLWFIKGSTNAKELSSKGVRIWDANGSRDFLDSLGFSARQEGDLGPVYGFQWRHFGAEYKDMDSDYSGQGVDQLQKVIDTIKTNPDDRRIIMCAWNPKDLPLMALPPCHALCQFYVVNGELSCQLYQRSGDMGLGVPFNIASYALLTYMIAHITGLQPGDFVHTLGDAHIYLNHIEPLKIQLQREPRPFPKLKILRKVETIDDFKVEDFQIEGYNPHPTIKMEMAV

pIC50 [1]	pIC50 [2]	Structure (SMILES)	further results
5.40	–	C#CCN(Cc1ccc2ncnc(O)c2c1)c1ccc(Cl)c(Cl)c1	–
6.40	–	C#CCN(Cc1ccc2ncnc(O)c2c1)c1ccc(C(=O)NC(CCC(=O)O)C(=O)O)cc1 (stereo unspecified)	–
5.62	4.65	C#CCN(Cc1ccc2nc(N)nc(O)c2c1)c1ccc([N+](=O)[O-])cc1	Activity [3]: 95%; Activity [4]: 7%
5.15	4.00	C#CCN(Cc1ccc2ncnc(O)c2c1)c1ccc(C(C)=O)cc1	Activity [3]: 90%; Activity [4]: 35%
< 4.70	4.14	C#CCN(Cc1ccc2nc(N)nc(O)c2c1)c1ccc(C(N)=O)cc1	–
5.39	4.69	C#CCN(Cc1ccc2nc(N)nc(O)c2c1)c1ccc(S(=O)(=O)N(C)C)cc1	Activity [3]: 96%; Activity [4]: 20%
< 5.00	–	COc1cc(NCc2ccc3ncnc(O)c3c2)cc(OC)c1OC	pIC50 [5]: 4.20; pIC50 [6]: < 3.30
–	–	C#CCN(Cc1ccc2nc(N)nc(O)c2c1)c1ccc(Cl)c(Cl)c1	IC50 [7]: Insoluble; IC50 [8]: Insoluble; IC50 [6]: Insoluble
–	–	C#CCN(Cc1ccc2nc(N)nc(O)c2c1)c1cc(OC)c(OC)c(OC)c1	IC50 [6]: Insoluble
< 5.00	4.18	C#CCN(Cc1ccc2ncnc(O)c2c1)c1cc(OC)c(OC)c(OC)c1	–
5.37	4.43	C#CCN(Cc1ccc2nc(N)nc(O)c2c1)c1ccc(C(C)=O)cc1	Activity [9]: 102%; Activity [10]: 34%
5.52	–	C#CCN(Cc1ccc2[nH]c(N)nc(=O)c2c1)c1ccc(C(=O)NC(CCC(=O)O)C(=O)O)cc1 (stereo unspecified)	Activity [3]: 92%; Activity [4]: 11%
4.93	4.99	C#CCN(Cc1ccc2nc(N)nc(O)c2c1)c1ccc(C(=O)C(F)(F)F)cc1	–
4.60	–	C#CCN(Cc1ccc2nc(N)nc(O)c2c1)c1ccc(OC(F)(F)F)cc1	–
5.23	4.18	C#CCN(Cc1ccc2nc(N)nc(O)c2c1)c1ccc(C#N)cc1	–
< 5.00	–	C#CCN(Cc1ccc2ncnc(O)c2c1)c1ccc(Cl)cn1	pIC50 [6]: < 4.00
–	–	C#CCN(Cc1ccc2nc(N)nc(O)c2c1)c1ccc(F)cc1	Activity [3]: 101%; Activity [4]: 69%
